Square brackets hold non-standard residues; d marks the D form. Peptide text beside a SMILES is read from it. * marks the point of attachment. Hydrocinnamoyl = O=C(CCc1ccccc1)*; Undecanoyl = CCCCCCCCCCC(=O)*; pGlu = O=C1CC[C@@H](C(=O)O)N1; Nicotinoyl = O=C(c1cccnc1)*; Ac6c = NC1(C(=O)O)CCCCC1; NHPh = c1ccc(N*)cc1

The assay is filed under the species Rattus norvegicus. Nature of the assay: Inhibition of rat recombinant Rab geranylgeranyltransferase at 100 uM in presence of canine Rab7 and rat REP1 NBD-FPP based continuous fluorimetric assay. The essentials:
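Continuous fluorometric assay in 96/384-well format: 3 μM Rab7, 3 μM REP1, 9 μM NBD-FPP and 400 nM RabGGTase, with or without inhibitor. […] IC50 was calculated from three independent measurements.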
The inhibition is the relative decrease from the control value, in per cent. With `CC(C)C[C@H](NC(=O)/C=C/c1ccccc1)C(=O)N[C@@H](Cc1ccc(Br)cc1)C(=O)N[C@@H](Cc1ccccc1)C(=O)OCc1ccccc1`, the inhibition is 55%.

For the compound `CCC/C=C\c1ccccc1/C=C/C(=O)N[C@H](Cc1ccc(O)cc1)C(=O)N(C)[C@@H](Cc1ccc(OC)cc1)C(=O)N(C)[C@@H](Cc1ccccc1)C(=O)OCc1cnc(C)s1`, the inhibition was 97%.

Regarding `COC(=O)[C@H](CCC(N)=O)NC(=O)[C@H](Cc1ccccc1)NC(=O)CNC(=O)CCc1ccccc1` (Hydrocinnamoyl-Gly-Phe-Gln-OMe), the inhibition worked out at 92%.

`COc1ccc(C[C@@H](C(=O)N(C)[C@@H](Cc2ccccc2)C(=O)O)N(C)C(=O)[C@@H](Cc2ccc(O)cc2)NC(=O)OCc2ccccc2)cc1`: the inhibition came to 25%.

`CCCCCCCCCCC(=O)N[C@@H](Cc1ccc(O)cc1)C(=O)N[C@@H](Cc1c[nH]cn1)C(=O)N[C@@H](Cc1c[nH]cn1)C(=O)NCCCn1ccnc1`: the inhibition worked out at 59%.

Regarding `CCCCCCCCCCCOc1ccc(C(=O)N[C@@H](Cc2c[nH]cn2)C(=O)N[C@@H](Cc2ccc(O)cc2)C(=O)N[C@@H](Cc2ccccc2)C(=O)Nc2nccs2)cc1`, the inhibition turned out to be 76%.

Take `C=CCCCOC(=O)[C@H](CCC(N)=O)NC(=O)[C@H](C)NC(=O)[C@@H](NC(=O)c1ccc(-c2ccccc2)cc1)[C@@H](C)O`: the inhibition came to 89%.

On to `O=C(N[C@@H](CO)C(=O)N[C@@H](Cc1ccccc1)C(=O)N[C@@H](CO)C(=O)Nc1ccccc1)C(Br)C(Br)c1ccc(F)cc1` (some centres not stated), for which the inhibition was 81%.

Take `CC[C@H](C)[C@H](NC(=O)[C@H](Cc1ccccc1)NC(=O)c1cccnc1)C(=O)N[C@@H](CCCNC(=N)N)C(=O)OC` (Nicotinoyl-Phe-Ile-Arg-OMe): the inhibition is 105%.

For the compound `C[C@@H](O)[C@H](NC(=O)C(Br)C(Br)c1ccccc1)C(=O)N[C@@H](Cc1ccccc1)C(=O)N[C@@H](CCC(N)=O)C(=O)Nc1nccs1` (some centres not stated), the inhibition is 93%.

As for `O=C(N[C@@H](CO)C1=N[C@H](C(=O)O)CO1)c1coc(-c2ccccc2)n1`, the inhibition was 93%.

For `CCCCCCCCCCCCCC(=O)N[C@@H](Cc1ccc(O)cc1)C(=O)N[C@@H](Cc1ccc(O)cc1)C(=O)N[C@@H](Cc1ccc(O)cc1)C(=O)N(C)OC`, the inhibition was 89%.

In the case of `CCCCCCCCCCOc1ccc(C(=O)N[C@@H](Cc2c[nH]cn2)C(=O)N[C@@H](Cc2c[nH]cn2)C(=O)N[C@@H](CO)C(=O)OCCN)cc1`, the inhibition turned out to be 70%.

On to `O=C(CCc1ccccc1)N[C@@H](CO)C(=O)NCC(=O)N[C@@H](CO)C(=O)Nc1ccccc1` (Hydrocinnamoyl-Ser-Gly-Ser-NHPh), for which the inhibition was 93%.

For the compound `O=C(CNC(=O)[C@H](Cc1ccc(O)cc1)NC(=O)c1ccc(F)cc1F)N[C@@H](Cc1ccc(O)cc1)C(=O)O`, the inhibition was found to be 90%.

Consider `O=C(CNC(=O)[C@@H]1CCCN1C(=O)/C=C/c1ccccc1)N[C@@H](Cc1ccccc1)C(=O)NC1CCCCC1`, for which the inhibition was 61%.

As for `CCCCCCCCCCC(=O)N[C@@H](Cc1c[nH]cn1)C(=O)N[C@@H](Cc1ccccc1)C(=O)N[C@@H](Cc1ccc(O)cc1)C(=O)O` (Undecanoyl-His-Phe-Tyr-OH), the inhibition is 70%.

Regarding `CCCCCCCCCCC(=O)N[C@@H](Cc1c[nH]cn1)C(=O)N[C@@H](Cc1c[nH]cn1)C(=O)N[C@@H](Cc1ccc(O)cc1)C(=O)NCc1ccccn1`, the inhibition was determined as 80%.

Regarding `CC[C@H](C)[C@H](NC(=O)c1ccc(-c2ccccc2)cc1)C(=O)N[C@@H](C(=O)N[C@@H](CCC(N)=O)C(N)=O)C(C)C`, the inhibition is 89%.

On to `CC(C)C[C@H](NC(=O)[C@@H]1CCC(=O)N1)C(=O)N[C@@H](CCCCN)C(=O)NC1(C(N)=O)CCCCC1` ([pGlu]LK[Ac6c]-NH2), for which the inhibition was found to be 95%.

With `O=C(CCc1ccccc1)N[C@@H](CO)C(=O)N[C@@H](Cc1ccccc1)C(=O)N[C@@H](CO)C(=O)Nc1ccccc1` (Hydrocinnamoyl-Ser-Phe-Ser-NHPh), the inhibition is 89%.

Turning to `C[C@H](NC(=O)CCc1ccccc1)C(=O)N[C@@H](Cc1ccccc1)C(=O)N[C@@H](CCC(N)=O)C(=O)Nc1nccs1`, the inhibition was 96%.

The values above are taken from ChEMBL document CHEMBL1153722, “Design, synthesis, and characterization of peptide-based rab geranylgeranyl transferase inhibitors” (J Med Chem, 2009).
